Data on seven molecules can be found in publication PMC5901702 (Journal of biomolecular screening, 2012).

SMILES strings stand for the structures. Bounds are passed on as bounds.

One data set relates to pronase E. Briefly: Target specificity: pronase E activity with a-factor–based peptide. The note with it: 100 µM compound; relative to DMSO control = 100%. In kind it is biochemical. The procedure, abridged: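 Single-dose specificity assay with a-factor–based fluorogenic peptide (50 µM) in 0.1 M KPi pH 7.6. Ste23p was used at 10 µg/mL and 30 °C; trypsin and pronase E at 0.5 µg/mL each under the 37 °C HTS conditions. Enzymes were preincubated 10 min with 100 µM compound. Triplicate rates were normalized by trypsin/pronase full digestion and given relative to DMSO control (100%).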

In the next data set the target is T1, yeast Ste24p (Saccharomyces cerevisiae, UniProt P47154).
T1 sequence (P47154 1-453): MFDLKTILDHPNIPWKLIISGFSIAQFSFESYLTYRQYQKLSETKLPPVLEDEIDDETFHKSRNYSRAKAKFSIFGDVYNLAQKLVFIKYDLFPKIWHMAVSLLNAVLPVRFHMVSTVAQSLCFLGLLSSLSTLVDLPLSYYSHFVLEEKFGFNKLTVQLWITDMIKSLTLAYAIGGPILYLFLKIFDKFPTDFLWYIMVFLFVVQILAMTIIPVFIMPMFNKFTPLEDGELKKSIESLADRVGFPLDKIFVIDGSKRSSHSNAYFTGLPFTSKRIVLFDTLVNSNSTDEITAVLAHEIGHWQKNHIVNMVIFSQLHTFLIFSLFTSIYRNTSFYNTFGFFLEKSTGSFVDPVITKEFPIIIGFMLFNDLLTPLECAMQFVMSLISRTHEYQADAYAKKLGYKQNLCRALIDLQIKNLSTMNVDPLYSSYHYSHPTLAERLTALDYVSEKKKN
Briefly: Target specificity: Ste24p activity. The note with it: 100 µM compound; relative to DMSO control = 100%. Format: biochemical. The method in brief: (§1)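 Yeast-derived microsomes (250 µg/mL) enriched for Rce1p or Ste24p were preincubated 10 min with 100 µM compound. They were assayed with an internally quenched fluorogenic farnesylated K-Ras C-terminus–based peptide, read at 320/420 nm ex/em. Rates were in triplicate, normalized by trypsin/pronase complete digestion, and expressed relative to DMSO control (100%).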

For data set [1], the target named is T2, rat IDE (Rattus norvegicus, UniProt P35559).
T2 sequence (P35559 1-1019): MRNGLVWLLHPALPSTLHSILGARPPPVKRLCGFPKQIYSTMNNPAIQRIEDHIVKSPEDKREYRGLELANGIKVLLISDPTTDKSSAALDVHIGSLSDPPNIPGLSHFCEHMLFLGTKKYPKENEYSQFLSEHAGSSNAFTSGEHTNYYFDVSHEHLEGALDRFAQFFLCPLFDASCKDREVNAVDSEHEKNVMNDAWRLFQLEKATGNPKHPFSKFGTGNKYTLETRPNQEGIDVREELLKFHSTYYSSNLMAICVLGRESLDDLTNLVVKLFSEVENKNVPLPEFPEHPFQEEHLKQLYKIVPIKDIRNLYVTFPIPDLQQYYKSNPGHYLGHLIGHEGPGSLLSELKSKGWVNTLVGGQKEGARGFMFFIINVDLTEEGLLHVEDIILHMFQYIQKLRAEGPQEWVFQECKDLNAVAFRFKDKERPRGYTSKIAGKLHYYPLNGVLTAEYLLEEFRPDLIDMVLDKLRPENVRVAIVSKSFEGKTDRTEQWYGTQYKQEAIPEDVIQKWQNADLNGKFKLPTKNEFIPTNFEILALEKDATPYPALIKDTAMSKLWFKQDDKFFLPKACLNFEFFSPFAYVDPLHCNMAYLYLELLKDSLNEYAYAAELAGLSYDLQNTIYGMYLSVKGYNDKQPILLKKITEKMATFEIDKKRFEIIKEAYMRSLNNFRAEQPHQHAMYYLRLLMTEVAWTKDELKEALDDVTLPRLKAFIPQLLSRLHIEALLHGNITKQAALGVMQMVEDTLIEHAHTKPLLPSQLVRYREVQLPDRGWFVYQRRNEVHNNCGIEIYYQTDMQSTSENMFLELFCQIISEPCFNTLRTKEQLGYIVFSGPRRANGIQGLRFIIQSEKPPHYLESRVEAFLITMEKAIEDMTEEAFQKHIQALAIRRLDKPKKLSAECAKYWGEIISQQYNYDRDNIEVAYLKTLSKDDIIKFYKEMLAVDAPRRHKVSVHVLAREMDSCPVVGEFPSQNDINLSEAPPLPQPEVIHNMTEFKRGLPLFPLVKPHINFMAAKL
In words: Insulin competition with a-factor–based substrate on rat IDE. Format: biochemical. The note with it: 100 µM compound; […] (IC50) insulin; 0.1 M KPi.

In a further data set the target is T3, yeast Rce1p (Saccharomyces cerevisiae, UniProt Q03530).
T3 sequence (Q03530 1-315): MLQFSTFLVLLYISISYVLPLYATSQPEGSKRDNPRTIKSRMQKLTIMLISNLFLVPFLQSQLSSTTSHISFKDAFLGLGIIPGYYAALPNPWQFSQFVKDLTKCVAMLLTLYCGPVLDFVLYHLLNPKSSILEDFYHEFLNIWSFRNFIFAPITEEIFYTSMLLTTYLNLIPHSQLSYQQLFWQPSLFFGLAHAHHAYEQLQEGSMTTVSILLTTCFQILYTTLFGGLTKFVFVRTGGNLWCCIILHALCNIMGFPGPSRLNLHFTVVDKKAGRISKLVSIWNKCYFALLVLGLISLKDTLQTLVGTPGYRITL
Briefly: Target specificity: Rce1p activity. Format: biochemical. The note with it: 100 µM compound; relative to DMSO control = 100%. The procedure, abridged:
as §1

The subject of data set [2] is yeast y272 cotransformed with pWS192 and pWS496. Briefly: Yeast toxicity assay. In kind it is cell-based. Conditions: for yeast saturation density relative to DMSO-treated control: 100 µM compound, 44 h at 30 °C; for yeast saturation density relative to DMSO-treated culture: lower concentrations of compounds. The procedure, abridged: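 Saturated starter culture of y272 carrying pWS192 (MFA1) and pWS496 (PGK-driven HA-tagged rat IDE) was diluted 1:2000 into SC-UW and treated with DMSO or compound (100 µM, or lower empirically chosen doses), in triplicate. Cultures were grown 44 h at 30 °C, or 72 h where needed.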

The target of data set [3] is T2, rat IDE. In words: a-Factor production bioassay. Format: cell-based. The note with it: 72 h, relative to DMSO-treated control.
Data set [4] deals with T2, rat IDE. Briefly: Native PAGE mobility shift of rat IDE. Conditions: 100 µM compound; 60 min at 37 °C. Format: binding. The method in brief:
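Rat IDE was preincubated 60 min at 37 °C with compound (100 µM) or ATP (3 mM). It was mixed 1:1 with 2× native sample buffer (0.6 M Tris-HCl pH 6.8, 20% glycerol, bromophenol blue), run on 10% native PAGE at 4 °C and silver-stained.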

Data set [5] has as its target T2, rat IDE. Briefly: ATP effect on rat IDE activity and activators. Format: biochemical. The note with it: Tris/BSA, 1 mM ATP. The procedure, abridged: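 Rat IDE (87.7 nM) with 50 µM a-factor–based internally quenched fluorogenic substrate in 50 mM Tris pH 7.5 containing BSA and 1 mM ATP. Compounds were used at optimal levels taken from Tris/BSA dose-response curves. ATP titration (0–10 mM) was also run in 0.1 M KPi pH 7.6 or Tris/BSA. Activity is % of water- or DMSO-treated control, n = 4.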

Regarding `O=S(=O)(O)CCCc1cccc2ccccc12` [Compound 1], the “% Activity Pronase” value in the data set on pronase E came to 100.9 ± 0.1%. Further, on yeast Ste24p, the “% Activity Ste24p” value worked out at 97.2 ± 12.7%. Moreover, the “ability to stimulate IDE activity in presence of insulin” value (“ability to stimulate IDE activity” below) on rat IDE [1] was “retained their ability to stimulate IDE activity”. On yeast Rce1p, the “% Activity Rce1p” value is 89.7 ± 3.8%. Moreover, the “yeast saturation density relative to DMSO-treated control” value in data set [2] is greater than 90%.

For `O=C(O)c1ccc(Oc2nc3ccccc3s2)cc1` [Compound 7], the “% Activity Pronase” value in the data set on pronase E came to 104.3 ± 0.9%. Moreover, the “% Activity Ste24p” value at yeast Ste24p stood at 92.8 ± 13.1%. Moreover, at rat IDE [1], the “ability to stimulate IDE activity” value was “retained their ability to stimulate IDE activity”. At yeast Rce1p, the “% Activity Rce1p” value is listed as 89.6 ± 2.4%. The “yeast culture density relative to DMSO-treated culture” value in data set [2] (incubation extended to 72 h) is greater than 85%. For the same molecule, the “saturated growth of treated yeast cultures” value in data set [2] (lowest concentration evaluated 12.5 µM, 44 h) is “did not achieve saturated growth”. Further, the “IDE-mediated a-factor production in vivo” value at rat IDE [3] (100 µM compound) is recorded as “reduced the yield of a-factor produced”.

With `O=[N+]([O-])/C=C/c1cc2ccccc2[nH]1` [Compound 8], the “% Activity Pronase” value in the data set with pronase E is 93.3 ± 1.8%. Besides, at yeast Ste24p, the “% Activity Ste24p” value was 89.2 ± 10.7%. In addition, the “yeast saturation density relative to DMSO-treated control” value in data set [2] is “completely inhibited growth”. Besides, in data set [2] (44 h), the “yeast saturation density relative to DMSO-treated culture” value was greater than 90%. Also, on rat IDE [4], the “native PAGE mobility shift of IDE” value is “noticeable shift”. Also, the “IDE-mediated a-factor production in vivo” value on rat IDE [3] (25 µM compound) was “enhanced a-factor production in vivo”.

Turning to `O=S(=O)(O)c1cc(O)c2c(O)c(N=Nc3cccc4ccccc34)c(S(=O)(=O)O)cc2c1` [Compound 3], the “% Activity Pronase” value in the data set on pronase E turned out to be 103.8 ± 0.1%. Besides, the “activation over the ATP-only condition” value at rat IDE [5] (compound 125 µM) is given as “approximately 25%”. Moreover, on rat IDE [1], the “ability to stimulate IDE activity” value is recorded as “retained their ability to stimulate IDE activity”. In addition, the “yeast saturation density relative to DMSO-treated control” value in data set [2] is greater than 90%. The “native PAGE mobility shift of IDE” value at rat IDE [4] is “did not reveal a mobility shift”. In addition, the “IDE-mediated a-factor production in vivo” value at rat IDE [3] (100 µM compound) is reported as “enhanced a-factor production in vivo”.

Consider `Nc1nc(SCc2ccccc2Cl)cc(C(=O)O)n1` [Compound 5], for which the “% activity relative to ATP-only condition” value on rat IDE [5] (compound 500 µM) is on record as greater than 250%. In addition, the “% Activity Ste24p” value on yeast Ste24p is recorded as 131.4 ± 18.8%. Also, the “ability to stimulate IDE activity” value on rat IDE [1] is given as “retained their ability to stimulate IDE activity”. Also, the “% Activity Rce1p” value on yeast Rce1p was found to be 101.2 ± 11.0%. Besides, in data set [2] (44 h), the “yeast saturation density relative to DMSO-treated culture” value was greater than 90%. Further, on rat IDE [3] (12.5 µM compound), the “IDE-mediated a-factor production in vivo” value is reported as “enhanced a-factor production in vivo”.

Regarding `O=C(CCN1CC2CCC(CC2)C1)c1cccs1` [Compound 6], the “% Activity Pronase” value in the data set on pronase E turned out to be 104.4 ± 0.0%. Besides, the “% Activity Ste24p” value at yeast Ste24p worked out at 98.6 ± 9.9%. For the same molecule, on yeast Rce1p, the “% Activity Rce1p” value turned out to be 90.1 ± 1.0%. The “yeast saturation density relative to DMSO-treated control” value in data set [2] is listed as “completely inhibited growth”. Moreover, the “yeast saturation density relative to DMSO-treated culture” value in data set [2] (44 h) is listed as greater than 90%. The “native PAGE mobility shift of IDE” value at rat IDE [4] is listed as “noticeable shift”. In addition, on rat IDE [3] (50 µM compound), the “IDE-mediated a-factor production in vivo” value is recorded as “enhanced a-factor production in vivo”.

Take `Cn1ncc2c(NCCc3ccccc3)nc(Cl)nc21` [Compound 2]: the “% Activity Pronase” value in the data set with pronase E is listed as 89.2 ± 0.6%. The “% Activity Ste24p” value on yeast Ste24p is on record as 93.0 ± 6.8%. The “% Activity Rce1p” value at yeast Rce1p is reported as 83.2 ± 3.4%. Further, the “IDE-mediated a-factor production in vivo” value at rat IDE [3] (100 µM compound) was “reduced the yield of a-factor produced”.
